Values joined by “and” are separate entries in the source; they are usually repeats but may differ in a detail not shown here. Equal entries are not always repeated.
Columns and labels:
[1] = test system: Fibroblast; experiment: Multiplex assay against human fibroblast; assay type: toxicity, cell-based
In short: (§1)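 Live cells were stained at seeding with Hoechst33342, BioTracker Green Microtubule Cytoskeleton Dye, MitoTracker Red and Annexin V Alexa Fluor 680. Following compound addition, they were imaged on a CQ1 microscope at 37°C and 5% CO2 and gated by CellPathfinder machine learning into Hoechst high-intensity objects or normal cells, with normal cells split into healthy, pyknosed or fragmented nuclei and pyknosed cells into mitotic or apoptotic. Tubulin, mitochondrial-mass and membrane-permeability phenotypes are per cents of healthy-nucleus cells.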

[2] = test system: U2OS; experiment: Multiplex assay against U2OS; assay type: toxicity, cell-based; details: human; in short: as §1
[3] = 12 h, 1 µM, compound concentration 1 uM
[4] = 12 h, 10 µM, compound concentration 10 uM
[5] = 24 h, 1 µM, compound concentration 1 uM
[6] = 24 h, 10 µM, compound concentration 10 uM
[7] = 48 h, 1 µM, compound concentration 1 uM
[8] = 48 h, 10 µM, compound concentration 10 uM

C=CCN1C[C@H](C(=O)N(CCCN(C)C)C(=O)NCC)C[C@@H]2c3cccc4[nH]cc(c34)C[C@H]21 [CABERGOLINE]
Population Apoptotic (%) [1, 3]: 69% and 35% | Population Fragmented Nuclei (%) [1, 3]: 13% and 20% | Population Healthy Nuclei (%) [1, 3]: 78% and 46% | Population Hoechst High Intensity Objects (%) [1, 3]: 6% | Population Membrane Permeable-Phenotype (%) [1, 3]: 0% and 4% | Population Mitochondria Different-Phenotype (%) [1, 3]: 2% and 1% | Population Mitotic Cells (%) [1, 3]: 30% and 64% | Population Normal (%) [1, 3]: 93% | Population Tubulin-Different-Phenotype (%) [1, 3]: 26% and 25% | Total Cell Count [1, 3]: 186 and 144 | Population Apoptotic (%) [1, 4]: 50% and 35% | Population Fragmented Nuclei (%) [1, 4]: 25% and 44% | Population Healthy Nuclei (%) [1, 4]: 64% and 39% | Population Hoechst High Intensity Objects (%) [1, 4]: 3% and 5% | Population Membrane Permeable-Phenotype (%) [1, 4]: 0% and 6% | Population Mitochondria Different-Phenotype (%) [1, 4]: 11% and 10% | Population Mitotic Cells (%) [1, 4]: 50% and 64% | Population Normal (%) [1, 4]: 96% and 94% | Population Pyknosed Nuclei (%) [1, 4]: 10% and 16% | Population Tubulin-Different-Phenotype (%) [1, 4]: 46% and 53% | Total Cell Count [1, 4]: 248 and 178 | Population Apoptotic (%) [1, 5]: 68% and 44% | Population Fragmented Nuclei (%) [1, 5]: 15% and 24% | Population Healthy Nuclei (%) [1, 5]: 74% and 46% | Population Hoechst High Intensity Objects (%) [1, 5]: 4% and 6% | Population Membrane Permeable-Phenotype (%) [1, 5]: 1% and 3% | Population Mitochondria Different-Phenotype (%) [1, 5]: 3% | Population Mitotic Cells (%) [1, 5]: 31% and 55% | Population Normal (%) [1, 5]: 95% and 93% | Population Pyknosed Nuclei (%) [1, 5]: 10% and 29% | Population Tubulin-Different-Phenotype (%) [1, 5]: 33% and 39% | Total Cell Count [1, 5]: 198 and 132 | Population Apoptotic (%) [1, 6]: 73% and 43% | Population Fragmented Nuclei (%) [1, 6]: 28% and 43% | Population Healthy Nuclei (%) [1, 6]: 65% and 46% | Population Hoechst High Intensity Objects (%) [1, 6]: 1% and 10% | Population Membrane Permeable-Phenotype (%) [1, 6]: 0% and 2% | Population Mitochondria Different-Phenotype (%) [1, 6]: 7% and 5% | Population Mitotic Cells (%) [1, 6]: 26% and 56% | Population Normal (%) [1, 6]: 98% and 89% | Population Pyknosed Nuclei (%) [1, 6]: 5% and 9% | Population Tubulin-Different-Phenotype (%) [1, 6]: 44% and 53% | Total Cell Count [1, 6]: 274 and 181 | Population Apoptotic (%) [1, 7]: 56% and 58% | Population Fragmented Nuclei (%) [1, 7]: 15% and 24% | Population Healthy Nuclei (%) [1, 7]: 75% and 54% | Population Hoechst High Intensity Objects (%) [1, 7]: 5% and 7% | Population Membrane Permeable-Phenotype (%) [1, 7]: 0% and 6% | Population Mitochondria Different-Phenotype (%) [1, 7]: 6% and 1% | Population Mitotic Cells (%) [1, 7]: 43% and 41% | Population Normal (%) [1, 7]: 94% and 92% | Population Pyknosed Nuclei (%) [1, 7]: 8% and 21% | Population Tubulin-Different-Phenotype (%) [1, 7]: 34% and 33% | Total Cell Count [1, 7]: 189 and 156 | Population Apoptotic (%) [1, 8]: 72% and 46% | Population Fragmented Nuclei (%) [1, 8]: 24% and 52% | Population Healthy Nuclei (%) [1, 8]: 68% and 37% | Population Hoechst High Intensity Objects (%) [1, 8]: 4% and 5% | Population Membrane Permeable-Phenotype (%) [1, 8]: 1% and 6% | Population Mitochondria Different-Phenotype (%) [1, 8]: 4% and 11% | Population Mitotic Cells (%) [1, 8]: 27% and 53% | Population Normal (%) [1, 8]: 95% and 94% | Population Pyknosed Nuclei (%) [1, 8]: 6% and 9% | Population Tubulin-Different-Phenotype (%) [1, 8]: 46% and 44% | Total Cell Count [1, 8]: 282 and 170 | Population Apoptotic (%) [2, 3]: 86% and 57% | Population Fragmented Nuclei (%) [2, 3]: 13% and 9% | Population Healthy Nuclei (%) [2, 3]: 72% and 84% | Population Hoechst High Intensity Objects (%) [2, 3]: 2% and 3% | Population Membrane Permeable-Phenotype (%) [2, 3]: 3% and 8% | Population Mitochondria Different-Phenotype (%) [2, 3]: 1% and 4% | Population Normal (%) [2, 3]: 97% and 96% | Population Pyknosed Nuclei (%) [2, 3]: 13% and 5% | Population Tubulin-Different-Phenotype (%) [2, 3]: 1% and 5% | Total Cell Count [2, 3]: 228 and 129 | Population Apoptotic (%) [2, 4]: 69% and 64% | Population Fragmented Nuclei (%) [2, 4]: 35% and 17% | Population Healthy Nuclei (%) [2, 4]: 52% and 70% | Population Hoechst High Intensity Objects (%) [2, 4]: 3% and 2% | Population Membrane Permeable-Phenotype (%) [2, 4]: 15% and 13% | Population Mitochondria Different-Phenotype (%) [2, 4]: 9% and 21% | Population Mitotic Cells (%) [2, 4]: 30% and 35% | Population Normal (%) [2, 4]: 96% and 97% | Population Pyknosed Nuclei (%) [2, 4]: 11% and 12% | Population Tubulin-Different-Phenotype (%) [2, 4]: 11% and 9% | Total Cell Count [2, 4]: 228 and 143 | Population Apoptotic (%) [2, 5]: 82% and 64% | Population Fragmented Nuclei (%) [2, 5]: 15% and 7% | Population Healthy Nuclei (%) [2, 5]: 74% and 83% | Population Hoechst High Intensity Objects (%) [2, 5]: 3% and 1% | Population Membrane Permeable-Phenotype (%) [2, 5]: 1% and 9% | Population Mitochondria Different-Phenotype (%) [2, 5]: 1% and 4% | Population Mitotic Cells (%) [2, 5]: 17% and 35% | Population Normal (%) [2, 5]: 96% and 98% | Population Pyknosed Nuclei (%) [2, 5]: 10% and 8% | Population Tubulin-Different-Phenotype (%) [2, 5]: 0% and 6% | Total Cell Count [2, 5]: 295 and 162
